Source: PubChem BioAssay (several laboratories)
zVAD death inh: blocks zVAD induced death of L929 cells. L929 zVAD necroptosis rescue, ATP luminescence, 24 h; with zVAD 60 µM. viability rescue, % at 10 µM. hit rate 0.38% among 220,000. AID 1377;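 active = activation, scaled between plate controls, above about 75%, limit read from the data; inactive = activation under that limit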
TNF death inh: TNF-alpha cell death inhibition in Jurkat FADD-/- cells; Jurkat FADD-/- TNF necroptosis rescue, ATP luminescence, 24 h; 0 = TNF only, 100 = no-TNF cells; activation (protection from cell death), % at 10 µM; hit rate 0.068% among 220,000;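 active = activation, meaning protection from cell death, of at least 50% relative to plate controls; inactive = activation below 50%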;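 also: necroptosis triggered by 40 ng/mL TNF-alpha added together with compound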
PfM18AAP inh: blocks P. falciparum M18 aspartyl aminopeptidase. recombinant PfM18AAP, H-Glu-NHMec fluorogenic cleavage. inhibition, % at 7.35 µM. hit rate 1.2% among 290,000;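 active = inhibition above the campaign mean inhibition over all tested compounds plus 3 SD, cut at about 28% in these data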
RBBP9 inh: inhibitors of human serine hydrolase RBBP9; O75884; recombinant RBBP9, FP-Rh probe fluorescence polarization; inhibition, % at 7.94 µM; hit rate 0.2% among 220,000; AID 1515;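 active = inhibition above the campaign mean of all tested compounds plus 3 SD, cut at about 14% in these data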
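Test system: recombinant human RBBP9. Quantity: 2.5 µM RBBP9 dispensing solution, before mixing. Detection: FP readout at 525/598 nm. Reagent: Serine-hydrolase probe FP-Rh, 375 nM pre-mixing. Measure: % inhibition. Control set: DMSO-treated enzyme wells and wells lacking RBBP9. Buffer or medium: Tris-NaCl-Pluronic buffer, pH 8.0. Times: preincubation 30 min plus labeling 45 min at 25 °C.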
p97 ATPase inh: human p97 ATPase inhibition; P55072; recombinant p97 ATPase, Kinase-Glo ATP luminescence, 3 h; inhibition, % at 8 µM; hit rate 0.42% among 220,000; in the data active = inhibition above about 15%
Target sequence (P55072 whole entry, looked up): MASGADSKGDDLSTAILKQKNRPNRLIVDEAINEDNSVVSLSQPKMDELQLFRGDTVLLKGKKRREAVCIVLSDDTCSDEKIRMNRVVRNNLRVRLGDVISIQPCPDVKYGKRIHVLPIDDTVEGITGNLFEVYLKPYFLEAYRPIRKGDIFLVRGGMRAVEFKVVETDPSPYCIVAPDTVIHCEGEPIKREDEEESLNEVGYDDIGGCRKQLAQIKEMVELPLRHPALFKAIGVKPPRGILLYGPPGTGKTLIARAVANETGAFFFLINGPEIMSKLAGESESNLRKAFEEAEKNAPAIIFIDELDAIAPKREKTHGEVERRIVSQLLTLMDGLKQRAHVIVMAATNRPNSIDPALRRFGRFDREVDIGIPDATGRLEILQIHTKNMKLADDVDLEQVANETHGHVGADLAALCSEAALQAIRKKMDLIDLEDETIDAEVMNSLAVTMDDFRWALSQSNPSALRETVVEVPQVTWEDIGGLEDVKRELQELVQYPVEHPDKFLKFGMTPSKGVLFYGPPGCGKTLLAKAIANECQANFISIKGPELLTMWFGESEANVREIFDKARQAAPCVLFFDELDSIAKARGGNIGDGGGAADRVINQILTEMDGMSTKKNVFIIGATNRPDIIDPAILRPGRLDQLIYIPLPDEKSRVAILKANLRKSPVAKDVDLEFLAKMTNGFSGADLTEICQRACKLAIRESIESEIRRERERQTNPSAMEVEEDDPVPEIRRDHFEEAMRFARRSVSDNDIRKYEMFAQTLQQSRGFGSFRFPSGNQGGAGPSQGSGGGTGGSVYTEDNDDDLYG
Wee1 stabilizer: human Wee1 degradation inhibition, primary screen | HeLa Luc-Wee1K328M stability, luciferase luminescence; 100% = proteasome inhibitor MG132 effect | reporter increase, % at 5 µM | hit rate 1.2% among 220,000 | AID 1321;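 active = activation above the mean of all tested compounds plus 3 SD, set per screening run, cut at about 8.8% in these data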;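 also: cells exposed to compound for 20 h before luminescence read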
A number is an active result; n = inactive; x = no result given. Only some compounds are listed: those with a hit (about 2.7% of all), similar ones and a draw of the others.

SMILES | zVAD death inh | TNF death inh | PfM18AAP inh | RBBP9 inh | p97 ATPase inh | Wee1 stabilizer
CCOc1ccc(CNC(=O)Cn2nc(C)c3c(C)n(-c4ccc(C)cc4)nc3c2=O)cc1 | x | x | n | x | x | x
C=CCN1C(=O)C2(NNc3ccccc3O2)c2ccccc21 (centres undefined) | n | n | 31 | n | n | n
O=C(Oc1cccc(C(=S)N2CCOCC2)c1)c1ccccc1 | x | x | 28 | x | x | x
COc1ccc(Oc2nccc(-c3ccc(F)cc3)c2C#N)cc1 | n | n | n | n | n | 12
O=C(Cc1csc(-c2ccccc2)n1)NCc1ccc(F)cc1 | n | n | n | n | n | n
CN(C1CCCCC1)S(=O)(=O)c1ccc(S(=O)(=O)N(CC(=O)Nc2ccccc2)C2CC2)cc1 | n | n | n | n | n | n
NNC(=O)c1nn(-c2ccccc2)cc1O | n | n | 28 | n | n | n
NC(=O)[C@@H]1CCCCNc2c(F)cc([N+](=O)[O-])cc2C(=O)N[C@@H](CC(=O)O)C(=O)NCC(=O)N1 | n | n | n | n | n | 17
Cc1ccc(NC(=O)NNS(=O)(=O)c2ccc(Br)cc2)cc1 | n | n | n | n | n | n
OCCn1c(-c2ccc(F)cc2)csc1=Nc1ccccc1 | x | n | 41 | n | n | n
CN(C(=O)C(Cl)Cl)C1CC2C=CC1C2 (centres undefined) | n | n | n | n | n | 11
Cc1ccc(C(=O)NCCc2nnc3ccc(NCCCN4CCOCC4)nn23)cc1 | x | x | n | x | x | x
CCOC(=O)N1CCN(C(=O)c2c(Cl)cnn2C)CC1 | x | x | n | x | x | x
COc1ccc2nc(NC(=O)CCn3cccc3)sc2c1 | 92 | n | n | n | n | n
CC(N=Cc1cccc(O)c1O)c1ccccc1 (centres undefined) | n | n | 31 | n | n | n
NCCNC[C@@H]1COC2(CCCCCCCCCCC2)O1 | n | n | n | n | n | n
CCOc1cccc2sc(NC(=O)CC)nc12 | n | n | n | n | n | n
Cc1ccccc1N=C(NO)c1nonc1N | n | n | 29 | n | n | n
Cc1ccc(C)c(C(=O)Cn2c(NCCO)nc3ccccc32)c1 | x | x | n | x | x | x
Cc1cccc(/C(N)=N/OC(=O)COc2ccccc2Cl)c1 | n | n | n | n | n | 12
O=C(Cc1ccccc1)Nc1ccccc1C(=O)Nc1ccccc1 | n | n | n | n | n | 11
COc1ccc(-n2nnnc2S(=O)(=O)Cc2ccc(C(=O)O)cc2)cc1 | n | n | n | n | n | n
COC(=O)CSc1nnc(CNS(=O)(=O)c2ccc(C)cc2)n1C | n | n | n | n | n | n
CCN1CCN(C(=S)c2ccc(SC)cc2)CC1 | n | n | 31 | n | n | n
O=S(=O)(c1ccc(Cl)c(Cl)c1)c1snnc1-c1ccccc1 | n | n | n | n | 23 | n
SMILES | zVAD death inh | TNF death inh | PfM18AAP inh | RBBP9 inh | p97 ATPase inh | Wee1 stabilizer
CCOC(=O)c1c(C2COc3ccccc3O2)csc1NC(=O)c1ccccc1 (centres undefined) | n | n | n | n | n | n
O=C(O)Cn1nc(-c2ccccc2)ccc1=O | x | x | n | x | x | x
Cc1sc2ncnc(OCC(=O)NC3CCS(=O)(=O)C3)c2c1C (centres undefined) | n | n | n | n | n | n
CC(=O)Nc1cc(C(=O)O)ccc1S(=O)(=O)c1ccc(C)cc1 | n | n | n | n | n | 9.2
CCOC(=O)c1cnc2c(C)cccc2c1NCc1ccco1 | n | n | n | n | n | n
O=C(CNc1cc(S(=O)(=O)N2CCOCC2)ccc1NCC1CCCO1)Nc1cccc(F)c1 (centres undefined) | x | x | 29 | x | x | x
CCOC(=O)c1c(C)[nH]c(C2=NNC(=NC3CC3)SC2)c1C | n | n | 44 | n | n | n
C/C(=N/NS(=O)(=O)c1cc(C)ccc1C)c1ccncc1 | x | x | 31 | x | x | x
O=C1c2c(O)cc(O)cc2O[C@H](c2ccc(O)c(O)c2)[C@H]1O | x | x | 79 | n | n | n
Cc1ccc2oc(=O)c(/C=C(\O)c3sc(C)nc3C)nc2c1 | n | n | 28.6 | n | n | n
COc1ccc2ncn(-c3ccccc3)c2c1 | 88 | n | n | n | n | n
CC(C)COc1ccc(C(=O)Nc2ccc([N+](=O)[O-])cc2)cc1 | n | n | n | n | n | n
Cc1ccccc1NC(=O)C1CCN(C2=NS(=O)(=O)c3ccccc32)CC1 | n | n | n | n | n | 10
COc1ccc(N2CCN(CCC(=O)c3ccc4ccccc4c3)CC2)cc1 | x | x | n | x | x | x
CCNc1nc2ccccc2[nH]1 | n | n | n | n | n | 9.8
CCOc1ccc(S(=O)(=O)N2CCN(Cc3ccco3)CC2)cc1 | x | x | n | x | x | x
CCOC(=O)C1C(c2ccc(O)c(O)c2)NC(=S)NC1(O)C(F)(F)F (centres undefined) | n | n | 65 | n | n | n
CCN1C(=O)c2ccc(C(=O)Nc3ccc(O)cc3C)cc2C1=O | x | x | n | x | x | x
Fc1ccccc1Cc1noc(CN2CCC(OCc3cccnc3)CC2)n1 | n | n | n | n | n | n
NN(Cc1ccccc1)C(=S)Nc1ccc(Cl)c(Cl)c1 | x | x | 30 | x | x | x
COc1ccc(-n2cc(-c3ccccc3)c3c(NCCCN4CCOCC4)ncnc32)cc1 | n | n | n | n | n | 8.9
C[C@@H]1NC(=O)[C@H](CCC(=O)O)NC(=O)c2cc([N+](=O)[O-])cc(F)c2NCCC[C@@H](C(N)=O)NC1=O | n | n | n | n | n | n
COc1ccc(-n2c(N)c(C(=O)NCC3CCCO3)sc2=S)cc1 (centres undefined) | n | n | n | n | n | 10
C[C@H]1CC[C@@]2(O[C@H](CCO)C[C@@H](O)[C@@H]2O)O1 | n | n | n | n | n | 9.4
CNC(=O)Nc1ccc2nc(C)oc2c1 | n | n | n | n | n | n
SMILES | zVAD death inh | TNF death inh | PfM18AAP inh | RBBP9 inh | p97 ATPase inh | Wee1 stabilizer
Cc1cccc(Nc2nc(-c3cccs3)cs2)n1 | n | n | n | n | n | 18.3
O=C(C1CCN(C2CCN(Cc3ccsc3)CC2)CC1)N1CCOCC1 | x | x | n | x | x | x
C/C(=N\NC(=O)c1cccc(S(=O)(=O)N2CCOCC2)c1)c1ccc(C#N)cc1 | x | x | n | x | x | x
Cc1cnc([N+](=O)[O-])n1CCOC(=O)NC(=O)c1ccc(C(F)(F)F)cc1 | n | n | n | n | n | n
O=C(NCSc1ccncn1)c1ccccc1 | n | n | n | n | n | n
Cc1cc(C)nc(NC(=O)/C=C/c2ccccc2Cl)n1 | n | n | n | n | n | n
COc1ccccc1-c1nnc(SCC(=O)N2CCCCC2)o1 | x | x | n | x | x | x
COc1ccc(NC(=O)Cn2c(=O)n(-c3ccc(CC(=O)NCc4ccco4)cc3)c(=O)c3ccccc32)cc1 | n | n | n | n | n | n
CCOC(=O)c1ccc(CNCc2ccccc2)cc1 | n | n | n | n | n | n
CC(=O)c1ccc(NC(=O)C(C)OC(=O)c2ccc3c(c2)nc(C)n3-c2ccccc2)cc1 (centres undefined) | n | n | n | n | n | 8.8
